In ChEMBL document CHEMBL4049421, “Design, Synthesis, and Pharmacological Characterization of N-(4-(2 (6,7-Dimethoxy-3,4-dihydroisoquinolin-2(1H)yl)ethyl)phenyl)quinazolin-4-amine Derivatives: Novel Inhibitors Reversing P-Glycoprotein-Mediated Multidrug Resistance” (J Med Chem, 2017):
Activity calls are given as the source filed them. The rule behind the calls is not given here.

Experiments:
[1] = Cytotoxicity against human K562 cells assessed as cell viability at 1.0 uM after 48 hrs by MTT assay (reference value: >99%); assay type: cell-based; conditions: read-out: Activity
[2] = Cytotoxicity against human K562/A02 cells assessed as cell viability at 1.0 uM after 48 hrs by MTT assay (reference value: >99%); assay type: cell-based; conditions: read-out: Activity
Homo sapiens [3] = species on record: Homo sapiens; assay: Inhibition of P-gp in human K562/A02 cells assessed as potentiation of doxorubicin-induced cytotoxicity by measuring fold reduction in doxorubicin IC50 at 1.0 uM after 48 hrs by MTT assay relative to doxorubicin alone; assay type: cell-based
In short: (§1)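 K562/A02 cells (1×10^4 cells per well) were exposed to a DOX concentration series, alone or with modulator at 1.0 μM, for 48 h. Viability was read by MTT at 490 nm. Reversal fold = DOX IC50 without inhibitor / DOX IC50 with inhibitor, mean ± SD of three tests.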

K562 = assay: Cytotoxicity against human K562 cells assessed as suppression of cell viability after 48 hrs by MTT assay; assay type: cell-based; conditions: K562, 48 h
In short: (§2)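 MTT assay on HUVEC, K562 or K562/A02 cells seeded at 1×10^4 cells per well, using serial compound concentrations. Formazan was dissolved in DMSO and read at 490 nm. IC50 was obtained from log dose–response curves, mean ± SD of three independent tests.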

K562/A02 [4] = assay: Cytotoxicity against human K562/A02 cells assessed as suppression of cell viability after 48 hrs by MTT assay; assay type: cell-based; conditions: K562/A02, 48 h; in short: as §2
HUVEC = assay: Cytotoxicity against HUVEC assessed as reduction in cell viability after 48 hrs by MTT assay; assay type: cell-based; conditions: Homo sapiens; in short: as §2
[5] = Inhibition of P-gp in human K562/A02 cells assessed as potentiation of doxorubicin-induced cytotoxicity by measuring fold reduction in doxorubicin IC50 after 48 hrs by MTT assay relative to doxorubicin alone; assay type: cell-based; conditions: K562/A02, 48 h; in short: as §1
[6] = Selective index, ratio of IC50 for human K562/A02 cells to EC50 for inhibition of P-gp in human K562/A02 cells assessed as potentiation of doxorubicin-induced cytotoxicity
In short: (§3)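 Reversal EC50 is the modulator concentration that halves the DOX IC50 in K562/A02 cells, from % DOX IC50 plotted against log modulator concentration. The index divides the MTT IC50 in K562, K562/A02 or HUVEC cells by this EC50.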

[7] = Selectivity index, ratio of IC50 for HUVEC to EC50 for inhibition of P-gp in human K562/A02 cells assessed as potentiation of doxorubicin-induced cytotoxicity; in short: as §3
Homo sapiens [8] = species on record: Homo sapiens; assay: Inhibition of P-gp in human K562/A02 cells assessed as potentiation of paclitaxel-induced cytotoxicity at 1.0 uM after 48 hrs by MTT assay; assay type: cell-based
In short: (§4)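 K562/A02 cells were exposed for 48 h to DNR, PTX, VLB or CTX at 0, 0.313–20 μM, with or without modulator at 1.0 μM. Viability was measured by MTT at 490 nm, mean ± SD of three independent tests.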

Homo sapiens [9] = species on record: Homo sapiens; assay: Inhibition of P-gp in human K562/A02 cells assessed as potentiation of vinblastine-induced cytotoxicity at 1.0 uM after 48 hrs by MTT assay; assay type: cell-based; in short: as §4
Homo sapiens [10] = species on record: Homo sapiens; assay: Inhibition of P-gp in human K562/A02 cells assessed as potentiation of daunorubicin-induced cytotoxicity at 1.0 uM after 48 hrs by MTT assay; assay type: cell-based; in short: as §4
K562/A02 [11] = assay: Potentiation of cyclophosphamide-induced cytotoxicity against human K562/A02 cells at 1.0 uM after 48 hrs by MTT assay; assay type: functional, cell-based; in short: as §4
Homo sapiens [12] = species on record: Homo sapiens; assay: Inhibition of P-gp mediated efflux in human K562/A02 cells assessed as intracellular Rh123 accumulation at 1.0 uM measure up to 90 mins by flow cytometric analysis; assay type: cell-based
In short: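 K562/A02 cells were loaded with 5 μM Rh123 for 90 min at 37 °C and washed three times. They were then incubated with or without modulator at 37 °C for 5, 10, 25, 30, 60 and 90 min. Retained Rh123 MFI per 10000 cells was measured by flow cytometry. 0.1% DMSO negative control, n = 3.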

[13] = Inhibition of CYP3A4 in rat liver microsomes assessed as decrease in 6beta-OH testosterone levels at 40 uM using testosterone as substrate by HPLC analysis; assay type: ADME
In short: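 Rat liver microsomes, prepared by differential centrifugation, were incubated with testosterone in the absence or presence of compound at 2.5, 5.0, 10.0, 20.0 and 40.0 μM. The 6β-OH testosterone product was quantified by C18 reverse-phase gradient HPLC at 254 nm. Ketoconazole served as positive control. n = 3.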

Rattus norvegicus [14] = assay: AUC(0 to 24 hrs) in Sprague-Dawley rat plasma at 10 mg/kg, po measured after 24 hrs by LC-MS/MS analysis; assay type: ADME, organism-based; design: dose 10 mg/kg, time < 24 hr, route oral; conditions: in vivo
In short: (§5)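 Male Sprague-Dawley rats, n = 3 per group, given drug in Tween-80/ethanol/saline (5:10:85, v/v) at 10 mg/kg p.o. or 5 mg/kg i.v. Retro-orbital blood was taken at 5 min to 24 h, and plasma separated at 900g. Samples were spiked with internal standard, methanol-precipitated and quantified by LC-MS/MS. F = (AUCpo/AUCiv)×(dose iv/dose po)×100%.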

Rattus norvegicus [15] = assay: AUC(0 to 24 hrs) in Sprague-Dawley rat plasma at 5 mg/kg, iv measured after 24 hrs by LC-MS/MS analysis; assay type: ADME, organism-based; design: dose 5 mg/kg, time < 24 hr, route intravenous; conditions: in vivo; in short: as §5
Rattus norvegicus [16] = assay: AUC(0 to infinity) in Sprague-Dawley rat plasma at 10 mg/kg, po measured after 24 hrs by LC-MS/MS analysis; assay type: ADME, organism-based; design: dose 10 mg/kg, route oral, time infinity; conditions: in vivo; in short: as §5
Rattus norvegicus [17] = assay: AUC(0 to infinity) in Sprague-Dawley rat plasma at 5 mg/kg, iv measured after 24 hrs by LC-MS/MS analysis; assay type: ADME, organism-based; design: dose 5 mg/kg, time infinity, route intravenous; conditions: in vivo; in short: as §5
[18] = Elimination half life in Sprague-Dawley rat plasma at 10 mg/kg, po by LC-MS/MS analysis; assay type: ADME, organism-based; conditions: read-out: beta t1/2 (converted); in short: as §5
[19] = Elimination half life in Sprague-Dawley rat plasma at 5 mg/kg, iv by LC-MS/MS analysis; assay type: ADME, organism-based; conditions: read-out: beta t1/2 (converted); in short: as §5
[20] = Cmax in Sprague-Dawley rat at 10 mg/kg, po measured after 24 hrs by LC-MS/MS analysis; assay type: ADME, organism-based; design: dose 10 mg/kg, route oral; conditions: in vivo; in short: as §5
[21] = Cmax in Sprague-Dawley rat at 5 mg/kg, iv measured after 24 hrs by LC-MS/MS analysis; assay type: ADME, organism-based; design: dose 5 mg/kg, route intravenous; conditions: in vivo; in short: as §5
Rattus norvegicus [22] = assay: Effect on plasma concentration of doxorubicin in Sprague-Dawley rat at 5 mg/kg, iv co-administered with doxorubicin measured after 8 hrs by LC-MS/MS analysis; assay type: ADME, organism-based; conditions: in vivo
In short: (§6)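 Male SD rats received DOX 10 mg/kg i.v. alone or with modulator 5 mg/kg i.v. Orbital blood was taken at 5 min to 8 h. Plasma DOX was measured by LC-MS/MS with DNR (0.5 μg/mL) as internal standard. Mean ± SD, n = 3.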

Rattus norvegicus [23] = assay: Effect on MRT of doxorubicin in Sprague-Dawley rat at 5 mg/kg, iv co-administered with doxorubicin measured after 8 hrs by LC-MS/MS analysis; assay type: ADME, organism-based; conditions: in vivo; in short: as §6
Rattus norvegicus [24] = assay: Effect on half life of doxorubicin in Sprague-Dawley rat at 5 mg/kg, iv co-administered with doxorubicin measured after 8 hrs by LC-MS/MS analysis; assay type: ADME, organism-based; conditions: in vivo; in short: as §6

COc1cc2c(cc1OC)CN(CCc1ccc(Nc3nc(-c4ccncc4)nc4ccccc34)cc1)CC2
viability at 48 h, 1 µM [1]: 96.5%
viability at 48 h, 1 µM [2]: > 99%
fold change (FC) (Homo sapiens [3]): 30.9
IC50 (K562): 4 µM
IC50 (K562/A02 [4]): 12.8 µM
IC50 (HUVEC): 73.6 µM
EC50 [5]: 0.0579 µM
Ratio IC50/EC50 [6]: 241.6
Ratio IC50/EC50 [7]: 1270
inhibition (Homo sapiens [8]): Active
inhibition (Homo sapiens [9]): Active
inhibition (Homo sapiens [10]): Active
Activity (K562/A02 [11]): inactive
inhibition (Homo sapiens [12]): Active
inhibition (INH) [13]: Not Active
AUC (Rattus norvegicus [14]): 3130 ng·h/mL
AUC (Rattus norvegicus [15]): 1660 ng·h/mL
AUC (Rattus norvegicus [16]): 3340 ng·h/mL
AUC (Rattus norvegicus [17]): 1750 ng·h/mL
half-life [18]: 6.2 h
half-life [19]: 5.9 h
Cmax [20]: 761 ng/mL
Cmax [21]: 570 ng/mL
Activity (Rattus norvegicus [22]): Non-Toxic
Activity (Rattus norvegicus [23]): Non-Toxic
Activity (Rattus norvegicus [24]): Non-Toxic
